Measurements: ChEMBL document CHEMBL4002619, “Targeting Type 2 Diabetes with C-Glucosyl Dihydrochalcones as Selective Sodium Glucose Co-Transporter 2 (SGLT2) Inhibitors: Synthesis and Biological Evaluation” (J Med Chem, 2017)
pIC50: −log10 of the molar value. The source made the active and inactive calls. The rule behind the calls is not given here.

Legend:
Assay type in all cases: cell-based
[1] = molecular target: T1, Sodium/glucose cotransporter 2 (Homo sapiens) (UniProt P31639); test: Inhibition of human SGLT2 expressed in HEK293 cells assessed as reduction in 2-deoxyglucose uptake at 100 uM pretreated for 10 mins followed by 2-deoxyglucose addition in presence of sodium buffer measured after 1 hr by resazurin dye based fluorescence assay
T1 sequence (whole entry): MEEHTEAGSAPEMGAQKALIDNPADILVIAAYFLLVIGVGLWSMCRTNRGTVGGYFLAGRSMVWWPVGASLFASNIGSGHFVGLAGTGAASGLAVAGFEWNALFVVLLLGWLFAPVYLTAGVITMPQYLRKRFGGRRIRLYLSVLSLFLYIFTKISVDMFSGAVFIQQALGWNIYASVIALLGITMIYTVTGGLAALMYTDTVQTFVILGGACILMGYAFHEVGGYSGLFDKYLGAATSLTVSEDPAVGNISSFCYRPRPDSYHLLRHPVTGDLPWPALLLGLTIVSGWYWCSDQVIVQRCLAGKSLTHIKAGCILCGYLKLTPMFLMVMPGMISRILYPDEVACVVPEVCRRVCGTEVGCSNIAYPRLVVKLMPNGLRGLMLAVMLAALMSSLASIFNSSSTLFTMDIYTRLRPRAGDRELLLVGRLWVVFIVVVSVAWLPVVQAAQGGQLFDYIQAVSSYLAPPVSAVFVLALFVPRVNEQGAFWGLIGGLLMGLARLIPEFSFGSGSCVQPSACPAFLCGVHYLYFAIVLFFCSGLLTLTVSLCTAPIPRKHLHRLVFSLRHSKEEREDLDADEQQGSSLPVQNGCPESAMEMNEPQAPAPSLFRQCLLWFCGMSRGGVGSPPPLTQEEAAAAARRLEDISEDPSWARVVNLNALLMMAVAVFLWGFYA
Method in brief: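 Stably transfected HEK293 expressing human SGLT2 (pCMV6-Neo, G418-selected), 2.0 × 10^4 cells/well, 24 h; 1 h preincubation in KRPH buffer at 37 °C; compound 100 µM; 2-deoxyglucose 1 mM, 1 h at 37 °C; NaOH lysis at 80-85 °C, neutralised; enzymatic cycling (G6PDH, NADP+, diaphorase, 10 µM resazurin, pH 8.2) 15-20 h; fluorescence ex 560/em 590 nm. Mean ± SD, three independent experiments.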

HEK293 = test: Cytotoxicity in HEK293 cells assessed as cell viability at 100 uM measured after 20 to 24 hrs by Cell-Titer Blue fluorescence assay; conditions: human, hek293, 100 µM
Method in brief: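 HEK293 cells (DMEM, 10% FBS, 37 °C, 5% CO2) seeded 2.0 × 10^4 cells/well 24 h before; compound at 100 µM in triplicate, 20-24 h at 37 °C; CellTiter-Blue 4 h at 37 °C; fluorescence ex 560/em 590 nm; viability as treated/untreated fluorescence ratio, %. DMSO-treated wells run alongside. Mean ± SD of three independent experiments.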

[2] = molecular target: T2, Sodium/glucose cotransporter 1 (Homo sapiens, UniProt P13866); test: Inhibition of human SGLT1 expressed in HEK293 cells assessed as reduction in 2-deoxyglucose uptake at 100 uM pretreated for 10 mins followed by 2-deoxyglucose addition in presence of sodium buffer measured after 1 hr by resazurin dye based fluorescence assay; conditions: hek293, 1 h
T2 sequence (P13866 whole entry): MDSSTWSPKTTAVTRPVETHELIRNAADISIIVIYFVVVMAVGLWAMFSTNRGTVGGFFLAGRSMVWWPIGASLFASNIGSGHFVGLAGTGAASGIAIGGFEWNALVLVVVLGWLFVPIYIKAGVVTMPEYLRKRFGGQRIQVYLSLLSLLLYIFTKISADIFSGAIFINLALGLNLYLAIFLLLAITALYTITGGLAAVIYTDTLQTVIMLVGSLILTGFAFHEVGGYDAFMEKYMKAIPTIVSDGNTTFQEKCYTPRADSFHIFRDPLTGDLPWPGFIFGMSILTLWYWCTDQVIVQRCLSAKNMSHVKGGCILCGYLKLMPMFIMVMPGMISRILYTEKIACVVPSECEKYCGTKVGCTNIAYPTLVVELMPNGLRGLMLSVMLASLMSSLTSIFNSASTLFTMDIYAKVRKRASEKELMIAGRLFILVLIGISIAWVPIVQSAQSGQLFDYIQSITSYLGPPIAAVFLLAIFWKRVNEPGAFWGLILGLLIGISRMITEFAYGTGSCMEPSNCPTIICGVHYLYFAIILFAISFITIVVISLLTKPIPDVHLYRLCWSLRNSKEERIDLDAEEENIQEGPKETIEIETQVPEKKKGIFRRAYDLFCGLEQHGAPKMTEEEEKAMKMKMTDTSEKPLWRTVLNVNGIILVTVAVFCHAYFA

[3] = molecular target: T3, Sodium/glucose cotransporter 2 (Homo sapiens, UniProt P31639); test: Inhibition of human SGLT2 expressed in HEK293 cells assessed as reduction in 2-deoxyglucose uptake pretreated for 10 mins followed by 2-deoxyglucose addition in presence of sodium buffer measured after 1 hr by resazurin dye based fluorescence assay
T3 sequence (P31639 whole entry): T1 sequence (whole entry)

[4] = Inhibition of GLUT in HEK293 cells assessed as reduction in 2-deoxyglucose uptake at 100 uM pretreated for 10 mins followed by 2-deoxyglucose addition in presence of choline buffer measured after 1 hr by resazurin dye based fluorescence assay; conditions: human
Method in brief: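 SGLT1 and SGLT2 stable HEK293 lines (G418-selected) assayed in sodium-free buffer, NaCl replaced by choline chloride; compounds at 100 µM; phlorizin and cytochalasin B as controls. 2-deoxyglucose 1 mM, 1 h at 37 °C; lysis in 0.1 M NaOH, 80-85 °C 40 min, neutralised; G6PDH/NADP+/diaphorase/resazurin cycling 15-20 h at 37 °C; resorufin fluorescence ex 560/em 590 nm.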

CCOc1ccc(CCC(=O)c2c(O)cc(O)c([C@@H]3O[C@H](CO)[C@@H](O)[C@H](O)[C@H]3O)c2O)cc1
inhibition [1]: Active | Activity (HEK293): Non-Toxic | inhibition (INH) [2]: Active | pIC50 [3]: 7.66 | inhibition (INH) [4]: Not Active

Cc1ccc(CCC(=O)c2c(O)cc(O)cc2O)cc1
inhibition [1]: Active | Activity (HEK293): Non-Toxic | inhibition (INH) [2]: Active | pIC50 [3]: 4.74 | inhibition (INH) [4]: Active

O=C(/C=C/c1ccccc1)c1c(O)cc(O)cc1O [2',4',6-TRIHYDROXYCHALCONE]
inhibition [1]: Active

O=C(CCc1ccc(F)cc1)c1c(O)cc(O)cc1O
inhibition [1]: Active | Activity (HEK293): Non-Toxic | inhibition (INH) [2]: Active | pIC50 [3]: 4.80 | inhibition (INH) [4]: Active

O=C(CCc1ccc(O)cc1)c1c(O)cc(O)cc1O [PHLORETIN]
inhibition [1]: Active | Activity (HEK293): Non-Toxic | pIC50 [3]: 4.74 | inhibition (INH) [4]: Active

O=C(CCc1ccccc1)c1c(O)cc(O)c([C@@H]2O[C@H](CO)[C@@H](O)[C@H](O)[C@H]2O)c1O
inhibition [1]: Active | Activity (HEK293): Non-Toxic | inhibition (INH) [2]: Active | pIC50 [3]: 7.70 | inhibition (INH) [4]: Not Active

CCCOc1ccc(CCC(=O)c2c(O)cc(O)c([C@@H]3O[C@H](CO)[C@@H](O)[C@H](O)[C@H]3O)c2O)cc1
inhibition [1]: Active | Activity (HEK293): Non-Toxic | inhibition (INH) [2]: Active | pIC50 [3]: 7.64 | inhibition (INH) [4]: Not Active

CCCOc1ccc(CCC(=O)c2c(O)cc(O)cc2O)cc1
inhibition [1]: Active | Activity (HEK293): Non-Toxic | inhibition (INH) [2]: Active | pIC50 [3]: 4.79 | inhibition (INH) [4]: Active

O=C(CCc1ccc(O)cc1)c1c(O)cc(O)cc1O[C@@H]1O[C@H](CO)[C@@H](O)[C@H](O)[C@H]1O [PHLORIZIN]
inhibition [1]: Active | Activity (HEK293): Non-Toxic

CCOc1ccc(CCC(=O)c2c(O)cc(O)cc2O)cc1
inhibition [1]: Active | Activity (HEK293): Non-Toxic | inhibition (INH) [2]: Active | pIC50 [3]: 4.78 | inhibition (INH) [4]: Active

CCOc1ccc(Cc2cc([C@@H]3O[C@H](CO)[C@@H](O)[C@H](O)[C@H]3O)ccc2Cl)cc1 [DAPAGLIFLOZIN]
inhibition [1]: Active | inhibition (INH) [2]: Active

O=C(/C=C/c1ccc(OCc2ccccc2)cc1)c1c(O)cc(O)cc1O
inhibition [1]: Active | Activity (HEK293): Non-Toxic | inhibition (INH) [2]: Active | pIC50 [3]: 4.64 | inhibition (INH) [4]: Active

O=C(CCc1ccc(F)cc1)c1c(O)cc(O)c([C@@H]2O[C@H](CO)[C@@H](O)[C@H](O)[C@H]2O)c1O
inhibition [1]: Active | Activity (HEK293): Non-Toxic | inhibition (INH) [2]: Active | pIC50 [3]: 8.04 | inhibition (INH) [4]: Not Active

O=C(/C=C/c1ccc(F)cc1)c1c(O)cc(O)cc1O [4-FLUORO-2',4',6'-TRIHYDROXYCHALCONE]
inhibition [1]: Active | Activity (HEK293): Non-Toxic | inhibition (INH) [2]: Active | pIC50 [3]: 4.29 | inhibition (INH) [4]: Active

COc1ccc(CCC(=O)c2c(O)cc(O)c([C@@H]3O[C@H](CO)[C@@H](O)[C@H](O)[C@H]3O)c2O)cc1
inhibition [1]: Active | Activity (HEK293): Non-Toxic | inhibition (INH) [2]: Active | pIC50 [3]: 7.67 | inhibition (INH) [4]: Not Active

COc1ccc(/C=C/C(=O)c2c(O)cc(O)cc2O)cc1 [4-METHOXYL-2',4',6'-TRIHYDROXYCHALCONE]
inhibition [1]: Active | Activity (HEK293): Non-Toxic | inhibition (INH) [2]: Active | pIC50 [3]: 4.74 | inhibition (INH) [4]: Active

C=CCOc1ccc(/C=C/C(=O)c2c(O)cc(O)cc2O)cc1
inhibition [1]: Active | Activity (HEK293): Non-Toxic | inhibition (INH) [2]: Active | pIC50 [3]: 4.58 | inhibition (INH) [4]: Active

Cc1ccc(/C=C/C(=O)c2c(O)cc(O)cc2O)cc1
inhibition [1]: Active | Activity (HEK293): Non-Toxic | inhibition (INH) [2]: Active | pIC50 [3]: 4.47 | inhibition (INH) [4]: Active

O=C(CCc1ccccc1)c1c(O)cc(O)cc1O
inhibition [1]: Active | Activity (HEK293): Non-Toxic | inhibition (INH) [2]: Active | pIC50 [3]: 4.83 | inhibition (INH) [4]: Active

COc1ccc(CCC(=O)c2c(O)cc(O)cc2O)cc1
inhibition [1]: Active | Activity (HEK293): Non-Toxic | inhibition (INH) [2]: Active | pIC50 [3]: 4.73 | inhibition (INH) [4]: Active

Cc1ccc(CCC(=O)c2c(O)cc(O)c([C@@H]3O[C@H](CO)[C@@H](O)[C@H](O)[C@H]3O)c2O)cc1
inhibition [1]: Active | Activity (HEK293): Non-Toxic | inhibition (INH) [2]: Active | pIC50 [3]: 7.74 | inhibition (INH) [4]: Not Active

O=C(CCc1ccc(O)cc1)c1c(O)cc(O)c([C@@H]2O[C@H](CO)[C@@H](O)[C@H](O)[C@H]2O)c1O
inhibition [1]: Active | Activity (HEK293): Non-Toxic | inhibition (INH) [2]: Active | pIC50 [3]: 7.92 | inhibition (INH) [4]: Not Active
